According to ChEMBL document CHEMBL1150285, “Combination of non-natural D-amino acid derivatives and allophenylnorstatine-dimethylthioproline scaffold in HIV protease inhibitors have high efficacy in mutant HIV” (J Med Chem, 2008):
pEC50, pIC50: −log10 of the molar value.

What was measured:
[1] = Cytotoxicity against human MT4 cells by MTT assay; format: cell-based
[2] = system: Human immunodeficiency virus 1; test: Antiviral activity against HIV1 3B in presence of 10% fetal calf serum; format: functional, organism-based; conditions: Human immunodeficiency virus 1, 3B
[3] = system: Human immunodeficiency virus 1; test: microbe, parasite or virus in culture; format: functional, organism-based; conditions: Human immunodeficiency virus 1, NL432
[4] = system: Human immunodeficiency virus 1; test: Ratio of EC50 for nelfinavir-resistant HIV1 NL432 to EC50 for wild-type HIV1 NL432; format: functional
[5] = system: Human immunodeficiency virus 1; test: Antiviral activity against HIV1 3B in presence of 10% fetal calf serum and alpha1 acid glycoprotein; format: functional, organism-based; conditions: Human immunodeficiency virus 1, 3B
[6] = Selectivity index, ratio of CC50 for human MT4 cells to EC50 for HIV1 3B; conditions: MT4 cells
[7] = system: Human immunodeficiency virus 1; test: microbe, parasite or virus in culture; format: functional, organism-based; conditions: Human immunodeficiency virus 1, NL432; remark: listed apart in the source
Protease = Protease (Human immunodeficiency virus 1, UniProt Q9YQ12); test: Inhibition of HIV1 protease
Protease, sequence (Q9YQ12 whole entry): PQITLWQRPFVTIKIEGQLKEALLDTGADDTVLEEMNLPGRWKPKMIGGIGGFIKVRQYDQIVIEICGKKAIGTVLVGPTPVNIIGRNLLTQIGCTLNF
How it was run: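 HIV-1 protease (2 µg/mL stock in pH 5.5 acetate buffer) was mixed with test compound (10 nM solution in DMSO) in MES-NaOH buffer, pH 5.5, containing DTT, EDTA and NaCl. The mixture was preincubated 5 min at 37 °C, then started with substrate H-Lys-Ala-Arg-Val-Tyr*Phe(p-NO₂)-Glu-Ala-Nle-NH₂. After 60 min at 37 °C, the reaction was stopped with 1N HCl.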

[8] = system: Human immunodeficiency virus 1; test: Antiviral activity against wild type HIV1 NL432; format: functional, organism-based; conditions: Human immunodeficiency virus 1, NL432
[9] = biological target: Protease (Human immunodeficiency virus 1) (UniProt Q9YQ12); conditions: at 1 nM
Protease (Human immunodeficiency virus 1), sequence (Q9YQ12 as listed by the source): as the sequence (Q9YQ12 whole entry) above

[10] = system: Human immunodeficiency virus 1; test: Antiviral activity against HIV1 3B in human MT4 cells assessed as inhibition of viral-induced cytopathic effect by MTT method; format: functional, organism-based; conditions: Human immunodeficiency virus 1, 3B
[11] = system: Human immunodeficiency virus 1; test: Antiviral activity against nelfinavir-resistant HIV1 NL432; format: functional, organism-based; conditions: Human immunodeficiency virus 1, NL432

SMILES | CC50 [1] [nM] | pEC50 [2] | pEC50 [3] | Ratio EC50 [4] | pEC50 [5] | selectivity ratio [6] | pEC50 [7] | pIC50 (Protease) | pEC50 [8] | inhibition [9] [%] | pEC50 [10] | pEC50 [11]
Cc1ccccc1CNC(=O)[C@H]1N(C(=O)[C@@H](O)[C@H](Cc2ccccc2)NC(=O)[C@@H](COCc2ccccc2)NS(C)(=O)=O)CSC1(C)C | 17000 | 7.70 | 7.05 | 0.1 | 7.05 | 850 | 7.04 | 9.25 | 7.66 | 59 | 7.70 | 8.64
COc1ccc(CSC[C@@H](NC(C)=O)C(=O)N[C@@H](Cc2ccccc2)[C@H](O)C(=O)N2CSC(C)(C)[C@H]2C(=O)NCc2ccccc2C)cc1 |  |  |  | 0.14 | 7.05 | 1300 |  | 9.74 |  | 87 |  | 
CC(=O)N[C@H](COCc1ccccc1)C(=O)N[C@@H](Cc1ccccc1)[C@H](O)C(=O)N1CSC(C)(C)[C@H]1C(=O)NCc1ccccc1C | > 30000 | 7.70 | 7.11 | 0.28 | 6.56 | > 1400 | 7.36 | 9.41 | 7.64 | 64 | 7.68 | 8.19
COc1ccc(CSC[C@@H](NS(C)(=O)=O)C(=O)N[C@@H](Cc2ccccc2)[C@H](O)C(=O)N2CSC(C)(C)[C@H]2C(=O)NCc2ccccc2C)cc1 | 10000 | 8.03 | 7.70 | 0.04 | 7.03 | 1100 | 7.64 | 9.59 | 7.80 | 77 | 8.03 | 9.17
CC(=O)N[C@H](CS(=O)(=O)c1ccc(Cl)cc1)C(=O)N[C@@H](Cc1ccccc1)[C@H](O)C(=O)N1CSC(C)(C)[C@H]1C(=O)NCc1ccccc1C | 18000 | 7.57 | 7.36 | 0.11 | 5.90 | 380 | 7.72 | 9.66 | 7.06 | 80 | 7.33 | 8.02
Cc1ccccc1CNC(=O)[C@H]1N(C(=O)[C@@H](O)[C@H](Cc2ccccc2)NC(=O)[C@@H](CS(=O)(=O)c2cccc3ccccc23)NS(C)(=O)=O)CSC1(C)C | 19000 |  |  |  |  | 310 |  | 10.08 |  | 97 | 7.21 | 
